Test results published in ChEMBL document CHEMBL5154715, “Phenolic Lipids Derived from Cashew Nut Shell Liquid to Treat Metabolic Diseases” (J Med Chem, 2022).
pEC50: −log10 of the molar value. Calls of active or inactive are those of the source. No cut-off for these calls is given here.

Tests used:
[1] = molecular target: T1, Peroxisome proliferator-activated receptor alpha (Mus musculus) (UniProt P23204); test: Agonist activity at human PPARalpha in mouse hepatocytes assessed as induction of cd36 mRNA expression at 50 uM incubated for 16 hrs by quantitative real-time PCR analysis; type: cell-based; conditions: Hepatocyte, filed as agonist
T1 sequence (whole entry): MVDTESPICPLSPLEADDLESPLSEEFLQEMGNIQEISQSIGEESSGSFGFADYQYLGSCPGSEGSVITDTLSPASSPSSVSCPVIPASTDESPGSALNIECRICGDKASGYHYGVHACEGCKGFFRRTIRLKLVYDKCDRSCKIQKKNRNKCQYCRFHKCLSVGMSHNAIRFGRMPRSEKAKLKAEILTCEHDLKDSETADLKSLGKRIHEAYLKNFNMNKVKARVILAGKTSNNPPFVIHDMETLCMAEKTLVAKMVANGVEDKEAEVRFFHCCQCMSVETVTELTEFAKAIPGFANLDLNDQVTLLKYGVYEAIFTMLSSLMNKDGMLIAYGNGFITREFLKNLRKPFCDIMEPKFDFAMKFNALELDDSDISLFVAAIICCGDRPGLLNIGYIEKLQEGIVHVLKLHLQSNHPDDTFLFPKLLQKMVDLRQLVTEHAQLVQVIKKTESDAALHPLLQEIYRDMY
Method in brief: (§1)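 Collagenase-perfused mouse primary hepatocytes from WT mice, plated 2 h in attachment medium, overnight in M199 with 5% charcoal-stripped FBS and 1 nM insulin. Treated next day in serum-free M199 with 50 μM compound for 16 h. RNA qPCR (SYBR Green), comparative Ct method.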

[2] = molecular target: T1, Peroxisome proliferator-activated receptor alpha (Mus musculus); test: Agonist activity at human PPARalpha in mouse hepatocytes assessed as induction of Pdk4 mRNA expression at 50 uM incubated for 16 hrs by quantitative real-time PCR analysis; type: cell-based; conditions: Hepatocyte, filed as agonist; method in brief: as §1
[3] = molecular target: T1, Peroxisome proliferator-activated receptor alpha (Mus musculus); test: Agonist activity at human PPARalpha in mouse hepatocytes assessed as induction of Fgf21 mRNA expression at 50 uM incubated for 16 hrs by quantitative real-time PCR analysis; type: cell-based; conditions: Hepatocyte, filed as agonist; method in brief: as §1
[4] = molecular target: T1, Peroxisome proliferator-activated receptor alpha (Mus musculus); test: Agonist activity at human PPARalpha in mouse hepatocytes assessed as induction of fabp1 mRNA expression at 50 uM incubated for 16 hrs by quantitative real-time PCR analysis; type: cell-based; conditions: Hepatocyte, filed as agonist; method in brief: as §1
[5] = molecular target: T2, Peroxisome proliferator-activated receptor alpha (Homo sapiens) (UniProt Q07869); test: Agonist activity at human PPARalpha expressed in HEK293 cells assessed as maximal activity by luciferase/beta-galactosidase reporter gene assay relative to GW7647; type: cell-based
T2 sequence (whole entry): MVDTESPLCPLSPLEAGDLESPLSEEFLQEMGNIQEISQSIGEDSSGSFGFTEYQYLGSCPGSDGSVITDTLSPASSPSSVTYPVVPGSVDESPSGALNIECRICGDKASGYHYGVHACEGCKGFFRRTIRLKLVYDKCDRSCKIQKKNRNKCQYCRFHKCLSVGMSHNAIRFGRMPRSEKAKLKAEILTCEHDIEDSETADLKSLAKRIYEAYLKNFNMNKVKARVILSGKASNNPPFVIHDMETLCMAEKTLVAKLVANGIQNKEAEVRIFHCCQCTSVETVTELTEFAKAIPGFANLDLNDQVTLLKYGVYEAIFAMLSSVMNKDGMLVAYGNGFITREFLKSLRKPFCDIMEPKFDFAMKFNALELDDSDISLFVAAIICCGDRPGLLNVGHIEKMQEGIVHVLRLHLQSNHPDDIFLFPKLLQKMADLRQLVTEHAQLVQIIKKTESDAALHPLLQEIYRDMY
Method in brief: (§2)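 HEK293 cells in charcoal-stripped FBS, calcium phosphate co-transfected with GAL4-hPPAR LBD fusion, UAS-luciferase and β-galactosidase. Ligand added 6–8 h post transfection, full dose–response, harvested 14–16 h later. Luciferase normalized to β-galactosidase.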

[6] = molecular target: T2, Peroxisome proliferator-activated receptor alpha (Homo sapiens); test: Agonist activity at human PPARalpha transfected in HEK293 cells assessed as relative luciferase unit at 50 uM measured after 16 hrs by luciferase reporter gene assay; type: cell-based; conditions: filed as agonist
Method in brief: (§3)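 GAL4-hPPAR (α or γ) plus UAS-luciferase and β-galactosidase transiently co-transfected into HEK293 cells, then treated with 50 μM compound for 16 h. RLU = luciferase/β-galactosidase × time, vehicle (DMSO) set to 1. Mean ± SD, N = 3; one-way ANOVA with Holm–Šidák vs vehicle.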

[7] = molecular target: T3, Peroxisome proliferator-activated receptor delta (Homo sapiens) (UniProt Q03181)
T3 sequence (whole entry): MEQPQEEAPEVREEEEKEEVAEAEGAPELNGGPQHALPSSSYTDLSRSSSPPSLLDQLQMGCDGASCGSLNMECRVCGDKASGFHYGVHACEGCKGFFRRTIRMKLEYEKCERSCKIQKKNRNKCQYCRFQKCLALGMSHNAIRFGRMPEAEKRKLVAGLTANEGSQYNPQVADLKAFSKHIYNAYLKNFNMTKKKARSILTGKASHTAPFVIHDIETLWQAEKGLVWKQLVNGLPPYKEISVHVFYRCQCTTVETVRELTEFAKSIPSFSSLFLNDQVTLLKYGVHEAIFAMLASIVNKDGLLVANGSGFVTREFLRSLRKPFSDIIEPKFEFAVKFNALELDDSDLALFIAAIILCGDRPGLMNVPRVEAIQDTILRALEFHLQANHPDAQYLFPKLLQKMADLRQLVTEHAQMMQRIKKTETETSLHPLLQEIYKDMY

[8] = molecular target: T4, Peroxisome proliferator-activated receptor gamma (Homo sapiens) (UniProt P37231); test: Agonist activity at human PPARgamma transfected in HEK293 cells assessed as relative luciferase unit at 50 uM measured after 16 hrs by luciferase reporter gene assay; type: cell-based; conditions: filed as agonist; method in brief: as §3
T4 sequence (whole entry): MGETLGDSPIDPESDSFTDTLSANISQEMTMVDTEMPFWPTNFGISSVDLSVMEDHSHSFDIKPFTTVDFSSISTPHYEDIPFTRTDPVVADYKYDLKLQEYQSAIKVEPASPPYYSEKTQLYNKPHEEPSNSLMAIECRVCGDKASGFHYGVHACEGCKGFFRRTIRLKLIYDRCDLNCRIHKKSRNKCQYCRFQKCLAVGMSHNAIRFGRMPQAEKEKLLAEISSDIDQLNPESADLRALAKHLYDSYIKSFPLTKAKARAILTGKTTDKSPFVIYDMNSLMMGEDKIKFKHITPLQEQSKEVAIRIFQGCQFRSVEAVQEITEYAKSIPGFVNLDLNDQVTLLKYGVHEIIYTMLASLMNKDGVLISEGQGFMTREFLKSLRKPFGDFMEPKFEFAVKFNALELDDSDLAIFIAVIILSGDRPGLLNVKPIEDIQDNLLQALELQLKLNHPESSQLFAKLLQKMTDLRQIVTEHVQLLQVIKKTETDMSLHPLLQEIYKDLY

[9] = molecular target: T5, Peroxisome proliferator-activated receptor gamma (Homo sapiens, UniProt P37231); test: Agonist activity at human PPARgamma expressed in HEK293 cells by luciferase/beta-galactosidase reporter gene assay; type: cell-based; method in brief: as §2
T5 sequence (P37231 whole entry): T4 sequence (whole entry)

[10] = molecular target: T6, Peroxisome proliferator-activated receptor alpha (Homo sapiens, UniProt Q07869); test: Agonist activity at human PPARalpha expressed in HEK293 cells by luciferase/beta-galactosidase reporter gene assay; type: cell-based; method in brief: as §2
T6 sequence (Q07869 whole entry): T2 sequence (whole entry)

[11] = molecular target: T4, Peroxisome proliferator-activated receptor gamma (Homo sapiens); test: Agonist activity at human PPARgamma expressed in HEK293 cells assessed as maximal activity by luciferase/beta-galactosidase reporter gene assay relative to rosiglitazone; type: cell-based; method in brief: as §2
[12] = molecular target: T7, Peroxisome proliferator-activated receptor gamma (Mus musculus) (UniProt P37238); test: Agonist activity at human PPARgamma in mouse 3T3-L1 cells assessed as induction of adipogenic differentiation at 25 uM measured after 11 days by Oil Red O staining analysis; type: cell-based; conditions: filed as agonist, time 11.0 day
T7 sequence (whole entry): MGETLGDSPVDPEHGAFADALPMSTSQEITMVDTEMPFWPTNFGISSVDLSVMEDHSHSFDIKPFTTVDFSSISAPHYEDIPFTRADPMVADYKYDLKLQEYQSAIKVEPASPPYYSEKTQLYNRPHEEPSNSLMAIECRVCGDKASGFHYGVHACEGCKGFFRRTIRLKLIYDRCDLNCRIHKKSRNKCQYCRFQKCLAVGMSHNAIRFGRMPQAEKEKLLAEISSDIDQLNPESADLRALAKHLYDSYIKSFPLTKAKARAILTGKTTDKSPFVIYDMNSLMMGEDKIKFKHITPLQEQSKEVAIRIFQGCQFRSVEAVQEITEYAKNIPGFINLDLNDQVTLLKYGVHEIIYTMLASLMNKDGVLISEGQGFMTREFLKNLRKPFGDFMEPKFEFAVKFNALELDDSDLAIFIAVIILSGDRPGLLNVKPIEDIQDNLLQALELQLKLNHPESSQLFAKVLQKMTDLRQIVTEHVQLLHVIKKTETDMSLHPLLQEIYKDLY
Method in brief: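 3T3-L1 cells differentiated for 11 days (IBMX/dexamethasone/insulin induction, then insulin, then maintenance medium) with 25 μM compound or 10 μM rosiglitazone from day 0. Cells formalin-fixed and stained with 0.6% Oil Red O. Lipid quantified spectrophotometrically after dye extraction.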

[13] = molecular target: T2, Peroxisome proliferator-activated receptor alpha (Homo sapiens); test: Stabilization of human PPARalpha LBD assessed as change in melting temperature at 25 uM by thermal shift assay
Method in brief: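 Purified hPPAR LBD at 1 mg/mL (∼25 μM) with ligand (α-LBD at 25 μM; γ- and δ-LBD at 50 μM). Static light scattering at 473 nm from 25 to 70 °C in 0.5 °C steps, 1 °C/min. Tm from four-parameter fit; ΔTm relative to DMSO; mean ± SEM, N = 3.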

[14] = Metabolic stability in C57BL/6 mouse liver microsomes assessed as parent compound remaining incubated for 120 mins; type: ADME, Microsome; conditions: read-out: Stability
[15] = molecular target: T3, Peroxisome proliferator-activated receptor delta (Homo sapiens); test: Stabilization of human PPARdelta LBD assessed as change in melting temperature at 50 uM by thermal shift assay
[16] = Metabolic stability in C57BL/6 mouse liver microsomes assessed as half life; type: ADME, Microsome; conditions: time 2 min
[17] = molecular target: T4, Peroxisome proliferator-activated receptor gamma (Homo sapiens); test: Stabilization of human PPARgamma LBD assessed as change in melting temperature at 50 uM by thermal shift assay

SMILES	Activity [2]	Emax [5]	Activity [6]	Activity [8]	pEC50 [9]	pEC50 [10]	also measured
CC(C)(Sc1ccc(CCN(CCCCC2CCCCC2)C(=O)NC2CCCCC2)cc1)C(=O)O	Active						Activity [1]: Active; Activity [3]: Active; Activity [4]: Active
CCCCCCCCCCCCCCCc1cccc(OC)c1C(=O)O	Active	30%	Active				Activity [3]: Active
CCCCCCCCCCCCCCCc1cccc(O)c1C(=O)O [ANACARDIC ACID]	Active	30%	Active	Active	4.77	5.46	EC50 ([7]; HEK293, filed as agonist): 68 µM; Emax ([11]; filed as agonist): > 90%
CCCCCC/C=C\CCCCCCCc1cccc(OCC(=O)O)c1			Active	Active	< 4.30	4.68	Activity [1]: Active; EC50 ([7]; HEK293, filed as agonist): 70 µM; Emax ([5]; filed as agonist): > 90%
CCCCCC/C=C\CCCCCCCc1cccc(OC(C)(C)C(=O)OCC)c1		30%	Active	Active	< 4.30	4.17	Activity [1]: Active; EC50 ([7]; HEK293): > 100 µM; Activity [4]: Active
CCCCCCCCCCCCCCCCCC(=O)O [STEARIC ACID]		30%	Active			4.40	
CCCCCCCCCCCCCC(=O)O [MYRISTIC ACID]		30%	Active			4.89	
CCCCCCCCCCCCCCCc1ccc(C(=O)O)c(O)c1	Active	30%	Active			5.05	Activity [3]: Active
CCCCCCCC/C=C\CCCCCCCC(=O)O [OLEIC ACID]			Active			4.44	EC50 ([7]; HEK293, filed as agonist): 47 µM; Emax ([5]; filed as agonist): > 90%
CCCCCCCCCCCCCCCc1cccc(OCC(=O)OCC)c1		30%	Active	Active	4.54		Activity [12]: Active; EC50 ([7]; HEK293): > 100 µM; ΔTm [13]: -4.5 °C; remaining at 2 h [14]: 28%; ΔTm [15]: 1.2 °C; half-life [16]: 1.1 h; ΔTm [17]: -3 °C; Emax [11]: 30%
CCCCCCCCCCCCCCCc1ccc(C(=O)O)c(OC)c1		30%	Active	Active	5.09	4.77	Emax [11]: 30%
CCCCCCCCCC(=O)O [DECANOIC ACID]		30%	Active			4.51	
